ChEMBL document CHEMBL3046803, “Synthesis and insecticidal activities of novel anthranilic diamides containing acylthiourea and acylurea” (2012)

What was measured:
Format in all cases: functional
Mythimna separata [1] = assay: Insecticidal activity against Mythimna separata (Oriental armyworm) fourth-instar larvae infected Zea mays leaves assessed as larvicidal activity at 200 mg/L measured 2 days post dose
Procedure, shortened: (§1)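 Foliar application test: individual corn (Tangyu 10) leaves were placed on moistened filter paper in Petri dishes.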

Mythimna separata [2] = assay: Insecticidal activity against Mythimna separata (Oriental armyworm) fourth-instar larvae infected Zea mays leaves assessed as larvicidal activity at 20 mg/L measured 2 days post dose; procedure, shortened: as §1
Plutella xylostella [3] = assay: Insecticidal activity against Plutella xylostella (diamondback moth) s-instar larvae infected in fresh cabbage leaves assessed as larvicidal activity at 0.001 mg/L measured 2 days post dose
Procedure, shortened: (§2)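 Leaf-dip (spray) test: a 200 mg/L stock in DMF was diluted with distilled water. Cabbage leaf disks (6 × 2 cm) were sprayed for 3 s, dried, and placed individually in glass tubes. Each disk received 30 second-instar larvae. Mortality was scored at 2 days; triplicate.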

Plutella xylostella [4] = assay: Insecticidal activity against Plutella xylostella (diamondback moth) s-instar larvae infected in fresh cabbage leaves assessed as larvicidal activity at 0.1 mg/L measured 2 days post dose; procedure, shortened: as §2
Mythimna separata [5] = assay: Insecticidal activity against Mythimna separata (Oriental armyworm) fourth-instar larvae infected Zea mays leaves assessed as larvicidal activity at 10 mg/L measured 2 days post dose; procedure, shortened: as §1
Plutella xylostella [6] = assay: Insecticidal activity against Plutella xylostella (diamondback moth) s-instar larvae infected in fresh cabbage leaves assessed as larvicidal activity at 20 mg/L measured 2 days post dose; procedure, shortened: as §2
Plutella xylostella [7] = assay: Insecticidal activity against Plutella xylostella (diamondback moth) s-instar larvae infected in fresh cabbage leaves assessed as larvicidal activity at 0.01 mg/L measured 2 days post dose; procedure, shortened: as §2
Mythimna separata [8] = assay: Insecticidal activity against Mythimna separata (Oriental armyworm) fourth-instar larvae infected Zea mays leaves assessed as larvicidal activity at 100 mg/L measured 2 days post dose; procedure, shortened: as §1
Mythimna separata [9] = assay: Insecticidal activity against Mythimna separata (Oriental armyworm) fourth-instar larvae infected Zea mays leaves assessed as larvicidal activity at 5 mg/L measured 2 days post dose; procedure, shortened: as §1
Mythimna separata [10] = assay: Insecticidal activity against Mythimna separata (Oriental armyworm) fourth-instar larvae infected Zea mays leaves assessed as larvicidal activity at 50 mg/L measured 2 days post dose; procedure, shortened: as §1
Plutella xylostella [11] = assay: Insecticidal activity against Plutella xylostella (diamondback moth) s-instar larvae infected in fresh cabbage leaves assessed as larvicidal activity at 1 mg/L measured 2 days post dose; procedure, shortened: as §2
Culex pipiens pallens [12] = assay: Insecticidal activity against Culex pipiens pallens (mosquito) fourth-instar larvae assessed as larvicidal activity at 2 mg/L measured 3 days post dose
Procedure, shortened: (§3)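 Mosquito larvicidal test: compounds were dissolved in acetone and diluted with distilled water to the test concentrations.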

Culex pipiens pallens [13] = assay: Insecticidal activity against Culex pipiens pallens (mosquito) fourth-instar larvae assessed as larvicidal activity at 1 mg/L measured 3 days post dose; procedure, shortened: as §3
Culex pipiens pallens [14] = assay: Insecticidal activity against Culex pipiens pallens (mosquito) fourth-instar larvae assessed as larvicidal activity at 0.5 mg/L measured 3 days post dose; procedure, shortened: as §3

Row | SMILES | Activity (Mythimna separata [1]) [%] | Activity (Mythimna separata [8]) [%] | Activity (Culex pipiens pallens [12]) [%] | further results
1 | CCCCNC(=O)c1cc(Cl)cc(C)c1NC(=O)NC(=O)c1cc(C(F)(F)F)nn1-c1ncccc1Cl | 40 | – | – | –
2 | CCNC(=O)c1cc(Cl)cc(C)c1NC(=S)NC(=O)c1cc(C(F)(F)F)nn1-c1ncccc1Cl | 100 | 100 | – | Activity (Mythimna separata [2]): 100%; Activity (Plutella xylostella [3]): 29%; Activity (Plutella xylostella [4]): 100%; Activity (Mythimna separata [5]): 100%; Activity (Plutella xylostella [6]): 100%; Activity (Plutella xylostella [7]): 86%; Activity (Mythimna separata [9]): 0%; Activity (Mythimna separata [10]): 100%; Activity (Plutella xylostella [11]): 100%
3 | Cc1cccc(C(=O)NCCC(C)C)c1NC(=S)NC(=O)c1cc(Br)nn1-c1ncccc1Cl | 100 | 30 | 20 | –
4 | CNC(=O)c1cc(Cl)cc(C)c1NC(=O)NC(=O)c1cc(C(F)(F)F)nn1-c1ncccc1Cl | 100 | 20 | – | –
5 | O=C(NC(=O)c1cc(C(F)(F)F)nn1-c1ncccc1Cl)Nc1ccc(Cl)cc1C(=O)NC1CC1 | 30 | – | – | –
6 | Cc1cc(Br)cc(C(=O)NC(C)C)c1NC(=S)NC(=O)c1cc(Br)nn1-c1ncccc1Cl | 100 | 100 | 90 | Activity (Mythimna separata [2]): 100%; Activity (Mythimna separata [5]): 100%; Activity (Culex pipiens pallens [13]): 70%; Activity (Culex pipiens pallens [14]): 30%; Activity (Mythimna separata [9]): 0%; Activity (Mythimna separata [10]): 100%
7 | CNC(=O)c1cc(Cl)cc(C)c1NC(=S)NC(=O)c1cc(Br)nn1-c1ncccc1Cl | 100 | 100 | 60 | Activity (Mythimna separata [2]): 100%; Activity (Mythimna separata [5]): 100%; Activity (Culex pipiens pallens [13]): 20%; Activity (Mythimna separata [9]): 50%; Activity (Mythimna separata [10]): 100%
8 | CNC(=O)c1cc(Cl)cc(C)c1NC(=S)NC(=O)c1cc(Cl)nn1-c1ncccc1Cl | 100 | 100 | 70 | Activity (Mythimna separata [2]): 100%; Activity (Mythimna separata [5]): 40%; Activity (Culex pipiens pallens [13]): 30%; Activity (Mythimna separata [10]): 100%
9 | CCCNC(=O)c1cc(Cl)ccc1NC(=O)NC(=O)c1cc(C(F)(F)F)nn1-c1ncccc1Cl | 0 | – | – | –
10 | Cc1cccc(C(=O)NCCC(C)C)c1NC(=S)NC(=O)c1cc(Cl)nn1-c1ncccc1Cl | 60 | – | 10 | –
11 | Cc1cc(Cl)cc(C(=O)NC(C)(C)C)c1NC(=O)NC(=O)c1cc(C(F)(F)F)nn1-c1ncccc1Cl | 60 | – | – | –
12 | Cc1cccc(C(=O)NC2CC2)c1NC(=O)NC(=O)c1cc(C(F)(F)F)nn1-c1ncccc1Cl | 100 | 80 | – | –
13 | Cc1cc(Br)cc(C(=O)NC(C)C)c1NC(=S)NC(=O)c1cc(Cl)nn1-c1ncccc1Cl | 100 | 80 | 90 | Activity (Culex pipiens pallens [13]): 60%; Activity (Culex pipiens pallens [14]): 20%; Activity (Mythimna separata [10]): 40%
14 | CCCNC(=O)c1cccc(C)c1NC(=O)NC(=O)c1cc(C(F)(F)F)nn1-c1ncccc1Cl | 60 | – | – | –
15 | Cc1cccc(C(=O)NC(C)C)c1NC(=S)NC(=O)c1cc(Cl)nn1-c1ncccc1Cl | 100 | 100 | 20 | Activity (Mythimna separata [2]): 100%; Activity (Mythimna separata [5]): 100%; Activity (Mythimna separata [9]): 0%; Activity (Mythimna separata [10]): 100%
16 | Cc1cc(Cl)cc(C(=O)NC(C)C)c1NC(=O)NC(=O)c1cc(C(F)(F)F)nn1-c1ncccc1Cl | 70 | – | – | –
17 | Cc1cc(Cl)cc(C(=O)NC2CC2)c1NC(=O)NC(=O)c1cc(C(F)(F)F)nn1-c1ncccc1Cl | 20 | – | – | –
18 | Cc1cc(Cl)cc(C(=O)NC2CCCCC2)c1NC(=S)NC(=O)c1cc(Br)nn1-c1ncccc1Cl | 0 | – | 40 | –
19 | Cc1cc(Cl)cc(C(=O)NC2CCCCC2)c1NC(=S)NC(=O)c1cc(C(F)(F)F)nn1-c1ncccc1Cl | 40 | – | – | Activity (Plutella xylostella [6]): 30%; Activity (Plutella xylostella [11]): 0%
20 | Cc1cc(Cl)cc(C(=O)NC2CCCCC2)c1NC(=O)NC(=O)c1cc(C(F)(F)F)nn1-c1ncccc1Cl | 0 | – | – | –
21 | Cc1cc(Br)cc(C(=O)NC2CC2)c1NC(=O)NC(=O)c1cc(C(F)(F)F)nn1-c1ncccc1Cl | 100 | 0 | – | –
